According to PubChem BioAssay:
Activity calls are given as the source filed them.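 How the source made its calls, unless noted: active means fluorescence slope after compound addition differing from the mean of all tested samples at 99.7% confidence, mostly higher but some lower; inactive means the rest.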

Experiments:
[1] = inhibitors of TNFa-induced NFkB p65 translocation, primary screen, imaging, HUVEC, MLSMR starter and 10KST1 sets (AID 438;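 active means inhibition above 20% together with a positive visual image hit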;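 further: compound added about 3h40 before a 20 min TNFalpha stimulation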;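 on inhibition: signal is the nuclear over cytoplasmic p65 intensity ratio per well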); settings: HUVEC TNFa-induced p65 nuclear translocation; cell count: measured here: nuclei count (cytotoxicity indicator), at 2.08 µM; inhibition: at 2 µM, stronger effect = higher value, 0% TNFa-plus-vehicle, 100% no-TNFa wells
[2] = reduction of polyQ htt aggregates in cells – imaging, exon1htt(103Q)mCFP cells, high-content imaging, primary screen (AID 483;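 active means visual image review flags a hit and inhibition of aggregation exceeds 20%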;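 further: compound exposure lasted 3 days before fixation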;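 on nuclei count: percent of the per-plate median nuclei count of sample wells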); settings: exon1htt(103Q)mCFP cell line, aggregate imaging, at 2 µM; inhibition of aggregation: stronger effect = higher value; nuclei count: measured here: cell count, toxicity
[3] = endothelial E-selectin expression blockers – imaging, HUVEC, immunofluorescence, MLSMR starter and 10KST1 sets, primary screen (AID 487;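 active means visually confirmed hit in the image check and inhibition above 20%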;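 on inhibition: signal is fraction of cell area covered by stained E-selectin grains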;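 on nuclei count: 100% = median nuclei count of all wells on the same plate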); settings: HUVEC TNFalpha-induced E-selectin immunofluorescence imaging, at 2 µM; inhibition: stronger effect = higher value; nuclei count: measured here: cell number, toxicity
[4] = biological target: Voltage-gated potassium channel subunit beta-2 (Rattus norvegicus) (UniProt P62483); assay: inhibitors of rat Kvbeta2 reductase activity – biochemical, NADPH fluorescence, primary screen (AID 622;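 active means fluorescence slope higher than the sample average by over 3 SD, cut at about -0.22 in these data, passing the limit was not always enough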;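 further: slope of raw intensity against log time taken from 70 to 1610 s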); settings: recombinant KvBeta, 4-cyanobenzaldehyde reduction, at 10 µM, stronger effect = higher value
[5] = biological target: Voltage-gated potassium channel subunit beta-2 (Rattus norvegicus) (UniProt P62483); assay: enhancers of rat Kvbeta2 NADPH turnover – biochemical, NADPH fluorescence, primary screen (AID 623;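 active means NADPH fluorescence slope more negative than the mean of all samples by about 3 SD, 99.7% confidence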;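 further: fluorescence intensity change per second fitted from 20 to 320 s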); settings: Recombinant KvBeta, NADPH fluorescence decrease slope, 10 min; at 10 µM; stronger effect = lower value
[6] = biological target: Muscarinic acetylcholine receptor M4 (Homo sapiens) (UniProt P08173); assay: M4-linked GIRK flux change, two-sided – cell-based, HEK293 M4/GIRK, thallium flux, BTC-AM, M4 allosteric agonist project, primary screen (AID 625); settings: at 10 µM, actives lie on both sides;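 further: thallium influx through GIRK channels coupled to M4 in HEK293 cells with BTC-AM dye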
Method in brief: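 System: HEK293 cells with M4 receptor and GIRK channels | Incubation: Cells overnight at 37 °C, BTC-AM loading 1 h, reads 2 min total | Technique: Kinetic BTC-AM fluorescence sampled at 1 Hz, 10 s pre-addition baseline | Measure: Post-addition slope, 15–24 s, of baseline-normalized fluorescence | Control set: Carbachol positive, DMSO negative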

[7] = blockers of RIG-like receptor reporter activation – cell-based, Sendai virus stimulus, luciferase, 10K MLSCN set, TLR/RLR signaling modifier project, primary screen (AID 602276;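 active means inhibition at or above 50% at 10 µM; inactive means inhibition below 50%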;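 further: firefly luciferase from ISG56 promoter only with Renilla not read in this screen; 0% = Sendai virus plus DMSO and 100% = medium plus DMSO without virus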); settings: HEK293 RL24 IRF3 luciferase reporter, at 10 µM, stronger effect = higher value
[8] = TLR3 IRF3 reporter activation blockers – cell-based, poly I:C stimulus, luciferase, 10K MLSCN set, primary screen (AID 602277;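 active means inhibition of the reporter signal at or above 50%; inactive means inhibition below 50%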); settings: HEK293-TLR3 RL24 IRF3 luciferase reporter, at 10 µM, stronger effect = higher value

Muscarinic acetylcholine receptor M4 (Homo sapiens), sequence (P08173 whole entry, looked up): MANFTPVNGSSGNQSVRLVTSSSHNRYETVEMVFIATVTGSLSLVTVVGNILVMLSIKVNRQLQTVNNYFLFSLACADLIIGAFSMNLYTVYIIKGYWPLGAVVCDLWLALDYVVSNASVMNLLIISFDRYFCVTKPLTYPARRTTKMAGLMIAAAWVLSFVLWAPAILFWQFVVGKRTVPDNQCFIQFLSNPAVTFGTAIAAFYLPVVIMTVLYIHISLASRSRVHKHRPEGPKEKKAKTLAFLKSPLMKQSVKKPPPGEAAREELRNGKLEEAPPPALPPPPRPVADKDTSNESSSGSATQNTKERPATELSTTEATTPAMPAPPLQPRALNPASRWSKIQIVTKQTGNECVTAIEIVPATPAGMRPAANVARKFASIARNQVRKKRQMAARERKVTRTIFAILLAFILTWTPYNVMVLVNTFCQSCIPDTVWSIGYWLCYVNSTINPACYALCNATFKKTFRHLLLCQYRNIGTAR
Voltage-gated potassium channel subunit beta-2 (Rattus norvegicus), sequence (P62483 whole entry, looked up): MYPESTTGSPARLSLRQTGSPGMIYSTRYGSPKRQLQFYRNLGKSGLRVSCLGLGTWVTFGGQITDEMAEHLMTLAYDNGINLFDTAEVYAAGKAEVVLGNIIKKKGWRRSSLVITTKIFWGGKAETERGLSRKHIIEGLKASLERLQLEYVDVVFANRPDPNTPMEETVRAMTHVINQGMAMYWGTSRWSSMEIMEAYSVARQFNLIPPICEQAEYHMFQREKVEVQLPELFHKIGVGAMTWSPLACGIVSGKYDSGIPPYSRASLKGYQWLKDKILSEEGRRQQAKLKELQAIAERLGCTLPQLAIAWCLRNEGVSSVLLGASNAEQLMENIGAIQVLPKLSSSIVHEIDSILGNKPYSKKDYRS

Row | SMILES | cell count [1] | inhibition [1] | inhibition of aggregation [2] | nuclei count [2] | inhibition [3] | nuclei count [3] | fluorescence slope [4] | NADPH fluorescence slope [5] | fluorescence slope [6] | inhibition [7] | inhibition [8]
1 | CC1C(O)=C(c2nc3ccccc3[nH]2)C(=N)N1c1ccccc1 (stereo not drawn) | 331 | 2.2% (inactive) | -12.9% (inactive) | 103% | -1.7% (inactive) | 104% | -0.482 (inactive) | -2.5e-05 (inactive) | 0.00621 (inactive) | -3.95% (inactive) | -41% (inactive)
2 | Cc1cc(C)cc(N2CCCn3c2nc2c3c(=O)n(CCN3CCOCC3)c(=O)n2C)c1 | 390 | 3.3% (inactive) | 0.7% (inactive) | 108% | 27.6% (inactive) | 103% | -0.388 (inactive) | 6.6e-05 (inactive) | 0.00574 (inactive) | 18.5% (inactive) | 34.4% (inactive)
3 | Cc1ccc2c(c1)c1c(n2CC(O)Cn2c(C)nc3ccccc32)/C(=N\O)CCC1 (stereo not drawn) | 459 | 2.7% (inactive) | -25.1% (inactive) | 14.1% | -15.9% (inactive) | 103% | -0.433 (inactive) | 9.2e-05 (inactive) | 0.00656 (inactive) | 7.68% (inactive) | -1.8% (inactive)
4 | CCCCC(=NCCO)C1=C(O)C(C(=O)OC)C(C)(C)CC1=O (stereo not drawn) | 473 | 1.8% (inactive) | 0.5% (inactive) | 102% | -64.1% (inactive) | 167% | -0.407 (inactive) | 5e-05 (inactive) | 0.00804 (inactive) | 16.3% (inactive) | 18.4% (inactive)
5 | CN(C)Cc1c(O)ccc2oc(Cc3ccccc3)cc12 | 676 | -9.1% (inactive) | 14.8% (inactive) | 65.8% | -12.9% (inactive) | 104% | -0.533 (inactive) | -6.9e-06 (inactive) | 0.00447 (inactive) | 22.6% (inactive) | 22.2% (inactive)
6 | c1ccc2c(NC3CCCC3)nnc(NC3CCCC3)c2c1 | 797 | 7.4% (inactive) | -6.1% (inactive) | 106% | -69.1% (inactive) | 131% | -0.419 (inactive) | 2.2e-05 (inactive) | 0.00394 (inactive) | 7.77% (inactive) | 7.29% (inactive)
7 | O=C(CN1C(=O)CCSc2ccccc21)Nc1ccc2c(c1)OCO2 | 700 | -1.6% (inactive) | 31.4% (inactive) | 91.2% | -215% (inactive) | 111% | -0.474 (inactive) | -2.4e-05 (inactive) | 0.00631 (inactive) | 12.5% (inactive) | 23.4% (inactive)
8 | O=C(CCNC(=O)Cn1ccc2ccccc2c1=O)NCCN1CCN(c2ccccc2F)CC1 | 335 | -5.7% (inactive) | -19.4% (inactive) | 104% | 1.6% (inactive) | 104% | -0.528 (inactive) | 3.6e-05 (inactive) | 0.00558 (inactive) | 12.1% (inactive) | 14.1% (inactive)
9 | O=C(Cc1ccsc1-c1ccccc1)NO | 483 | -1.2% (inactive) | 11.3% (inactive) | 76% | 44.1% (inactive) | 57.7% | -0.46 (inactive) | -3.2e-05 (inactive) | 0.00508 (inactive) | 17.8% (inactive) | 11.3% (inactive)
10 | Nc1nnc(SCC(=O)N2CCc3ccccc32)n1-c1ccccc1 | 449 | -3.6% (inactive) | -2% (inactive) | 94.9% | -79.9% (inactive) | 111% | -0.542 (inactive) | -4.3e-05 (inactive) | 0.00439 (inactive) | 17.7% (inactive) | 27.2% (inactive)
11 | Cc1cc(-c2nc3ncccc3o2)ccc1N | 306 | -8.9% (inactive) | 23.3% (inactive) | 102% | -35.5% (inactive) | 99.8% | -0.0237 (inactive) | 9.6e-08 (inactive) | 0.00386 (inactive) | -34.7% (inactive) | -101% (inactive)
12 | CCOc1ccc(N(CC(=O)NCC2CCCO2)S(=O)(=O)c2ccc(OC)c(OC)c2)cc1 (stereo not drawn) | 326 | 3.5% (inactive) | -10.6% (inactive) | 107% | -47% (inactive) | 112% | -0.572 (inactive) | -3.5e-05 (inactive) | 0.00351 (inactive) | 10.6% (inactive) | 18.4% (inactive)
13 | O=C(c1ccc(Cl)cc1)N(Cc1cccs1)C1CCS(=O)(=O)C1 (stereo not drawn) | 376 | 0.4% (inactive) | -20.1% (inactive) | 110% | -33.8% (inactive) | 112% | -0.555 (inactive) | -9.2e-05 (inactive) | 0.00385 (inactive) | -5.62% (inactive) | -0.322% (inactive)
14 | O=C(OCc1nnc(-c2ccccc2)o1)C1=COCCO1 | 462 | 0% (inactive) | 5.5% (inactive) | 71.7% | -58.4% (inactive) | 110% | -0.432 (inactive) | -1.1e-05 (inactive) | 0.00605 (inactive) | -2.24% (inactive) | -6.55% (inactive)
15 | CCN1CCN(c2c(Cl)cccc2NC(=O)c2ccc3c(c2)OCCO3)CC1 | 505 | 2.1% (inactive) | -4.5% (inactive) | 111% | -82.8% (inactive) | 216% | -0.264 (inactive) | -8.8e-06 (inactive) | 0.0079 (inactive) | 10.2% (inactive) | 18.4% (inactive)
16 | O=C(c1ccccc1)c1ccc2nc[nH]c2c1 | 762 | -1.2% (inactive) | -14.8% (inactive) | 94.7% | -48.9% (inactive) | 128% | -0.571 (inactive) | -3.1e-05 (inactive) | 0.00464 (inactive) | -13.6% (inactive) | -34.9% (inactive)
17 | Nc1nc(CN2CCOCC2)cs1 | 650 | -4.8% (inactive) | 7.7% (inactive) | 104% | 14.6% (inactive) | 113% | -0.577 (inactive) | -2.3e-05 (inactive) | 0.00598 (inactive) | 15.2% (inactive) | 14.7% (inactive)
18 | Cc1ccc(-n2ncc3c(Nc4c(C)n(C)n(-c5ccccc5)c4=O)ncnc32)c(C)c1 | 443 | 9.3% (inactive) | 6.8% (inactive) | 96.6% | -81.8% (inactive) | 120% | -0.538 (inactive) | -2.2e-05 (inactive) | 0.0045 (inactive) | 13.9% (inactive) | 12.5% (inactive)
19 | COCCn1nnnc1C(c1cc2cc(C)cc(C)c2[nH]c1=O)N1CCN(c2ccccc2F)CC1 (stereo not drawn) | 660 | 10.1% (inactive) | -11% (inactive) | 80.7% | 13.5% (inactive) | 130% | -0.413 (inactive) | 0.000111 (inactive) | 0.00818 (inactive) | 16.8% (inactive) | 29.8% (inactive)
20 | COc1ccccc1-n1nnnc1SCc1ccccc1 | 211 | -1.5% (inactive) | 6.5% (inactive) | 108% | -25.5% (inactive) | 92.6% | -0.51 (inactive) | -2.7e-05 (inactive) | 0.00333 (inactive) | 13% (inactive) | 16.5% (inactive)
21 | O=C(O)CCC(=O)Nc1nc(-c2ccccc2)cs1 | 546 | -24.7% (inactive) | -8.2% (inactive) | 110% | 4.3% (inactive) | 147% | -0.449 (inactive) | 0.00011 (inactive) | 0.00599 (inactive) | 16.3% (inactive) | 23.8% (inactive)
22 | COC(=O)c1[nH]c(C)c(/C(O)=C2\C(=O)C(=O)N(CCN(C)C)C2c2ccccc2OC)c1C (stereo not drawn) | 472 | -8% (inactive) | 10.7% (inactive) | 106% | -33.4% (inactive) | 103% | -0.326 (inactive) | -1.8e-05 (inactive) | 0.00598 (inactive) | -8.53% (inactive) | 2.66% (inactive)
23 | COc1ccc(N(CC(=O)N2CCN(Cc3ccc4c(c3)OCO4)CC2)S(C)(=O)=O)cc1OC | 359 | 5% (inactive) | 2.1% (inactive) | 120% | -52.6% (inactive) | 112% | -0.538 (inactive) | -1.7e-05 (inactive) | 0.00506 (inactive) | 21.2% (inactive) | 20.2% (inactive)
24 | COC(=O)c1[nH]c2ccccc2c1NC(=O)CN1CCC(C(N)=O)(N2CCCCC2)CC1 | 259 | 3.8% (inactive) | 6.6% (inactive) | 72.7% | -114% (inactive) | 168% | -0.598 (inactive) | -1.9e-05 (inactive) | 0.00286 (inactive) | 20.8% (inactive) | 30.6% (inactive)
25 | CCn1nc(C(=O)OCC(=O)c2cc(C)n(Cc3cccs3)c2C)c2ccccc2c1=O | 381 | -2.1% (inactive) | 25.7% (inactive) | 90.2% | -97.8% (inactive) | 113% | -0.556 (inactive) | 0.000162 (inactive) | 0.00739 (inactive) | 19.8% (inactive) | 7.59% (inactive)
26 | Cc1ccc(C(=O)CSc2nnc(CNc3ccc(C)cc3C)o2)cc1 | 553 | -7.3% (inactive) | 19.7% (inactive) | 97.5% | -124% (inactive) | 193% | -0.477 (inactive) | -8.9e-06 (inactive) | 0.00488 (inactive) | 6.54% (inactive) | -0.256% (inactive)
27 | CCC(=O)N1CCc2cc(Br)cc(S(=O)(=O)CCC(=O)NCC3CCCO3)c21 (stereo not drawn) | 628 | 2.7% (inactive) | 12.7% (inactive) | 76.3% | -113% (inactive) | 107% | -0.312 (inactive) | -3.4e-05 (inactive) | 0.00706 (inactive) | 11.2% (inactive) | 9.46% (inactive)
28 | O=C1CCc2nc3sc4c(c3c(=O)n2N1)CCCC4 | 667 | -18.1% (inactive) | -14% (inactive) | 104% | 37.8% (inactive) | 98.8% | -0.424 (inactive) | 4.4e-05 (inactive) | 0.00678 (inactive) | -2.82% (inactive) | -5.12% (inactive)
